Data published in ChEMBL document CHEMBL4028836, “Optimization of M4 positive allosteric modulators (PAMs): The discovery of VU0476406, a non-human primate in vivo tool compound for translational pharmacology” (Bioorg Med Chem Lett, 2017).
pEC50, pIC50: −log10 of the molar value. Activity calls are given as the source filed them. The calls are words filed in the database; no cut-off is given here.

Tests used:
[1] = target: T1, Muscarinic acetylcholine receptor M4 (Homo sapiens, UniProt P08173); test: Positive allosteric modulation of human M4 receptor expressed in CHO cells coexpressing Gqi5 assessed as increase in acetylcholine-induced calcium mobilization; assay type: functional, cell-based; conditions: for pEC50: read-out: EC50; for EC50: read-out: pEC50 (converted)
T1 sequence (P08173 whole entry): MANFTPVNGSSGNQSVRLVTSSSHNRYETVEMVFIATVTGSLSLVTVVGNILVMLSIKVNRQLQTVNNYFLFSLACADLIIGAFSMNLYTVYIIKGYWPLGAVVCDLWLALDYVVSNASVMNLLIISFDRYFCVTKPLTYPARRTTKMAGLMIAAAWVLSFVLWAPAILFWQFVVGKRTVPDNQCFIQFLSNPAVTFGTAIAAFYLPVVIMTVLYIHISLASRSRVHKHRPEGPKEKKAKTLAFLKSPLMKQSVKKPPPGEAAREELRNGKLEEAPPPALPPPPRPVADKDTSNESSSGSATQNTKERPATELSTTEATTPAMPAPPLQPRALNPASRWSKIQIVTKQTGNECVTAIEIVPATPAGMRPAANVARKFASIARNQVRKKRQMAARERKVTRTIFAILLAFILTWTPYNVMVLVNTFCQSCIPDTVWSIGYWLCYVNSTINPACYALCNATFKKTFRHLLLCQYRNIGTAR
Outline: (§1)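 Calcium mobilization in CHO cells expressing hM4 with Gqi5. Compound added in presence of a fixed EC20 concentration of acetylcholine. Values are means of three independent experiments, each run in triplicate.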

[2] = target: T2, Muscarinic acetylcholine receptor M4 (Homo sapiens) (UniProt P08173); test: Positive allosteric modulation of human M4 receptor expressed in CHO cells coexpressing Gqi5 assessed as increase in acetylcholine-induced calcium mobilization relative to acetylcholine; assay type: functional, cell-based; outline: as §1
T2 sequence (whole entry): T1 sequence (P08173 whole entry)

Rattus norvegicus [3] = test: Elimination half-life in Sprague-Dawley rat at 0.1 to 1 mg/kg, iv; assay type: ADME, organism-based; conditions: in vivo
[4] = Brain to plasma permeability coefficient, Kp of the compound in Sprague-Dawley rat at 0.1 to 0.2 mg/kg, iv measured at 0.25 hrs post dose; assay type: ADME, organism-based
Outline: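 Sprague-Dawley rats were dosed IV at 0.1–0.2 mg/kg, with brain and plasma sampled at 0.25 hr. Brain:plasma Kp was calculated, with Kp,uu where unbound fractions were available.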

Cytochrome P450 2C9 = Cytochrome P450 2C9 (Homo sapiens, UniProt P11712); test: Inhibition of CYP2C9 (unknown origin); assay type: ADME
Rattus norvegicus [5] = test: Volume of distribution at steady state […] in Sprague-Dawley rat at 0.1 to 1 mg/kg, iv; assay type: ADME, organism-based; conditions: in vivo
Outline: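 IV pharmacokinetics in Sprague-Dawley rats at 0.1–1.0 mg/kg. CLp, elimination t½ and Vss derived.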

[6] = Unbound plasma concentration in human; assay type: ADME, cell-free
Cytochrome P450 1A2 = target: T3, Cytochrome P450 1A2 (Homo sapiens, UniProt P05177); test: Inhibition of CYP1A2 (unknown origin); assay type: ADME
T3 sequence (P05177 whole entry): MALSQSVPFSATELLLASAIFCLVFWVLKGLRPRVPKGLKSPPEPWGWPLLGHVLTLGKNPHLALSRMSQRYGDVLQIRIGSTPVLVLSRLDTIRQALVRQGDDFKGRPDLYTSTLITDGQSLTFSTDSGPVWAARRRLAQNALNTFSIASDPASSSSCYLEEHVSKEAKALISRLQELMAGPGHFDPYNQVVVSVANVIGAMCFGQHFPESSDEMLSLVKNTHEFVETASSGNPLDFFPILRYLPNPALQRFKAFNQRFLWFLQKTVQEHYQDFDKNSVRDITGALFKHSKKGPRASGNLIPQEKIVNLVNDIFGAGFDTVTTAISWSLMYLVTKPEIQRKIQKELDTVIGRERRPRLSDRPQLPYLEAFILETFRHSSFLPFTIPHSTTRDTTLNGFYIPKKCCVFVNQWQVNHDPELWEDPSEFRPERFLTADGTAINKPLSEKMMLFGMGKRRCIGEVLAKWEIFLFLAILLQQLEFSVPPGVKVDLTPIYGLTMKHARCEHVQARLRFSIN

[7] = Unbound plasma concentration in rat; assay type: ADME, cell-free
Cytochrome P450 2D6 = Cytochrome P450 2D6 (Homo sapiens, UniProt P10635); test: Inhibition of CYP2D6 (unknown origin); assay type: ADME
Cytochrome P450 3A4 = Cytochrome P450 3A4 (Homo sapiens, UniProt P08684); test: Inhibition of CYP3A4 (unknown origin); assay type: ADME
Macaca fascicularis [8] = species: Macaca fascicularis; test: Activity at cynomolgus monkey M2 receptor
Macaca fascicularis [9] = species: Macaca fascicularis; test: Displacement of [3H]NMS from cynomolgus monkey M4 receptor
Outline: (§2)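 Competition binding of ACh against [3H]-N-methylscopolamine at M4 of each species. Combined with ACh concentration-response fold-shift Ca2+ mobilization data to fit operational model parameters (KB, α, β). n=3–4, each in duplicate.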

[10] = target: Muscarinic acetylcholine receptor M4 (Rattus norvegicus) (UniProt P08485); test: Displacement of [3H]NMS from rat M4 receptor; outline: as §2
Canis lupus familiaris [11] = species: Canis lupus familiaris; test: Positive allosteric modulation of dog M4 receptor assessed as increase in acetylcholine-induced calcium mobilization relative to acetylcholine
Outline: (§3)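 M4 PAM concentration-response curves measured by calcium mobilization at the stated species' receptor. Potency reported as EC50/pEC50 and efficacy as % of acetylcholine maximum.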

Macaca fascicularis [12] = species: Macaca fascicularis; test: Positive allosteric modulation of cynomolgus monkey M4 receptor assessed as increase in acetylcholine-induced calcium mobilization relative to acetylcholine; outline: as §3
[13] = target: T2, Muscarinic acetylcholine receptor M4 (Homo sapiens); test: Displacement of [3H]NMS from human M4 receptor; outline: as §2
Rattus norvegicus [14] = species: Rattus norvegicus; test: Activity at rat GABA-A receptor
Outline: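 Rat GABAA receptor, benzodiazepine site, radioligand binding in a broad secondary pharmacology panel. IC50 taken from binding. Functional follow-up was run at 10 μM.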

[15] = target: Muscarinic acetylcholine receptor M4 (Rattus norvegicus) (UniProt P08485); test: Positive allosteric modulation of rat M4 receptor assessed as increase in acetylcholine-induced calcium mobilization relative to acetylcholine; assay type: functional; outline: as §3
Canis lupus familiaris [16] = species: Canis lupus familiaris; test: Activity at dog M2 receptor
[17] = Brain to plasma permeability coefficient, Kp of the compound in cynomolgus monkey at 145 MBq, iv measured at 2 hrs post dose by PET analysis; assay type: ADME, organism-based, Macaca fascicularis
Outline: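 PET study in one cynomolgus monkey given a single IV dose of [18F]-labelled compound (145 MBq), with roughly 2 hr of data acquisition after dosing. Whole and regional brain distribution of total and calculated unbound compound was determined.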

[18] = Ratio of unbound CSF to plasma concentration in cynomolgus monkey at 145 MBq, iv measured at 2 hrs post dose by PET analysis; assay type: ADME, organism-based, Macaca fascicularis
[19] = Ratio of unbound brain to plasma concentration in cynomolgus monkey at 145 MBq, iv measured at 2 hrs post dose by PET analysis; assay type: ADME, organism-based, Macaca fascicularis; conditions: read-out: K(p,uu,brain)
Outline: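 Whole and regional brain distribution of total and calculated unbound drug in one cynomolgus monkey. PET after a single IV dose of [18F]-labelled compound (145 MBq), with about 2 h of data acquisition post-dose.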

MDR1 (P-gp) = test: Efflux ratio of permeability in MDCK2-MDR1 cells; assay type: ADME, cell-based, Canis lupus familiaris; conditions: dog, MDCK-MDR1
[20] = Unbound brain concentration in rat; assay type: ADME, tissue-based
[21] = Oral bioavailability in dog at 3 mg/kg; assay type: ADME, organism-based, Canis lupus familiaris; conditions: in vivo
Outline: (§4)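 Dog IV and PO pharmacokinetics. Oral bioavailability from a 3 mg/kg suspension dose of the HCl salt.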

[22] = Oral bioavailability in rat at 10 mg/kg; assay type: ADME, organism-based; conditions: in vivo
Outline: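 Rat oral bioavailability from a 10 mg/kg solution dose. Separately, the HCl salt was dosed as a suspension.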

Cynomolgus monkey [23] = test: Elimination half life in cynomolgus monkey at 10 mg/kg, iv; assay type: ADME, organism-based, Macaca fascicularis; conditions: in vivo
Cynomolgus monkey [24] = test: Volume of distribution at steady state in cynomolgus monkey at 10 mg/kg, iv; assay type: ADME, organism-based, Macaca fascicularis; conditions: in vivo
[25] = Volume of distribution at steady state in dog at 3 mg/kg, iv or po; assay type: ADME, organism-based, Canis lupus familiaris; conditions: in vivo, read-out: Vdss; outline: as §4
[26] = Elimination half life in dog at 3 mg/kg, iv or po; assay type: ADME, organism-based, Canis lupus familiaris; conditions: in vivo, read-out: beta t1/2 (converted)
[27] = Oral bioavailabilty in cynomolgus monkey at 10 mg/kg; assay type: ADME, organism-based, Macaca fascicularis; conditions: in vivo
Outline: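 Cynomolgus monkey oral bioavailability from a 10 mg/kg solution dose of the HCl salt.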

Chain of Cytochrome P450 2D6 (P10635 whole entry): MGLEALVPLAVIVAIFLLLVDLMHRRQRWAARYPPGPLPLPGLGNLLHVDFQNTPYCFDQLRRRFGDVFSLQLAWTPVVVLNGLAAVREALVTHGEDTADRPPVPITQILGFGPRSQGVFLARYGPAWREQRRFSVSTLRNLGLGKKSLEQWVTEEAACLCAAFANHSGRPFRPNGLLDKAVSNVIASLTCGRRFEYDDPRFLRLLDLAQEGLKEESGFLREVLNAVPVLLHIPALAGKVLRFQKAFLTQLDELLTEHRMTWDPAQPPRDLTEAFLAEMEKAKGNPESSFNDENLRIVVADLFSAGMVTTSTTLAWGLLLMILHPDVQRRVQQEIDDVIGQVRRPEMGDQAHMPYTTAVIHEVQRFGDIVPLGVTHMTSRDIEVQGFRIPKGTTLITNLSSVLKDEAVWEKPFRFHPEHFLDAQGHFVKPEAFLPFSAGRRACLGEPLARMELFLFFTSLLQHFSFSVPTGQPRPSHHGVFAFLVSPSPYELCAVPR
Chain of Cytochrome P450 2C9 (P11712 whole entry): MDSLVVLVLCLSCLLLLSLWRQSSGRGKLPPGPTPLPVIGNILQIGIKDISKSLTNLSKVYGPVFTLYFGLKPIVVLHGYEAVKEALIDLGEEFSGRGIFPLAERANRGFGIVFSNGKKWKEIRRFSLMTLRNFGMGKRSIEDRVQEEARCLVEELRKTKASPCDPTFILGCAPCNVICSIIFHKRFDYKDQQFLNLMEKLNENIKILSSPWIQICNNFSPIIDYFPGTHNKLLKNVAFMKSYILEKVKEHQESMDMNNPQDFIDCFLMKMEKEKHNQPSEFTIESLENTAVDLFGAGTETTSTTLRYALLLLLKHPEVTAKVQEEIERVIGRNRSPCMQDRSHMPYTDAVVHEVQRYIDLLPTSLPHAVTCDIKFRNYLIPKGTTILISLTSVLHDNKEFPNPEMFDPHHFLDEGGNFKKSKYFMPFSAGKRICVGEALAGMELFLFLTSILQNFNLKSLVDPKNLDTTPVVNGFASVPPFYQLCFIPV
Chain of Cytochrome P450 3A4 (P08684 whole entry): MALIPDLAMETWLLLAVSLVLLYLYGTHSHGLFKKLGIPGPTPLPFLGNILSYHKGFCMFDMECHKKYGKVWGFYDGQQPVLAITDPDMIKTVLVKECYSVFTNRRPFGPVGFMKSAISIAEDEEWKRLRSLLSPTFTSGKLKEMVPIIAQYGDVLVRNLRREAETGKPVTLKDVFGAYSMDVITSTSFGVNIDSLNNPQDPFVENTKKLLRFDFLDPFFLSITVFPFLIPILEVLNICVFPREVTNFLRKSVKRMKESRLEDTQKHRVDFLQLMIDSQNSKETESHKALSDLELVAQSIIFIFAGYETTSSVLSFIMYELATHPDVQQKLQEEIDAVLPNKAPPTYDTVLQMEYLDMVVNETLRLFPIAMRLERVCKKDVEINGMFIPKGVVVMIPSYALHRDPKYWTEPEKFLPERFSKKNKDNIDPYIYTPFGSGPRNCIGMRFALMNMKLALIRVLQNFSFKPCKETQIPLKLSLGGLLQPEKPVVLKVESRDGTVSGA
Chain of Muscarinic acetylcholine receptor M4 (Rattus norvegicus) (P08485 whole entry): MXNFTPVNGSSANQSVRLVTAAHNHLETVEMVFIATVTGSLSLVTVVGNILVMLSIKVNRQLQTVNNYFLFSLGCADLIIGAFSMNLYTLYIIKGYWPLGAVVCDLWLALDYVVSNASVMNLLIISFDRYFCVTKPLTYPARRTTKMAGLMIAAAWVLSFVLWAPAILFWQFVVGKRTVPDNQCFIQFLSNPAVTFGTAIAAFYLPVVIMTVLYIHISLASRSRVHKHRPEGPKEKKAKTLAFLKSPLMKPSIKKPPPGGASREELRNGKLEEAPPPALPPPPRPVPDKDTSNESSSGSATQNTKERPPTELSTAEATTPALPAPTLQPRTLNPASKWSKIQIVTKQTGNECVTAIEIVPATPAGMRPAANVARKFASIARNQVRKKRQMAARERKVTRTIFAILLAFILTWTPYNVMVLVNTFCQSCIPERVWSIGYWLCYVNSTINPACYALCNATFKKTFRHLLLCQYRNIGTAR

## Cc1nnc2sc(C(=O)NCc3ccccc3-c3ccccc3)c(N)c2c1C
[1]
  pEC50: < 5.00
[2]
  %max: 30%

## Cc1nnc2sc(C(=O)NCc3ccc(-c4ccnc(F)c4)cc3)c(N)c2c1C
Rattus norvegicus [3]
  beta t1/2: 1.7 h
[4]
  Kp: 0.21
Cytochrome P450 2C9
  pIC50: 4.60
Rattus norvegicus [5]
  Vdss: 0.5 L/kg
[6]
  fraction unbound: 0.029
Cytochrome P450 1A2
  pIC50: 5.60
[1]
  pEC50: 7.24
[7]
  fraction unbound: 0.002
Cytochrome P450 2D6
  pIC50: < 4.52
[2]
  %max: 92%
Cytochrome P450 3A4
  pIC50: 4.62

## Cc1nnc2sc(C(=O)NCc3ccc(-c4cnccn4)cc3)c(N)c2c1C
[1]
  pEC50: 6.80
[2]
  %max: 63%

## Cc1nnc2sc(C(=O)NCc3ccc(-c4ccncc4F)cc3)c(N)c2c1C
[1]
  pEC50: 5.77
  EC50: 1550 nM
[2]
  %max: 86%

## Cc1nnc2sc(C(=O)NCc3ccc(-c4ccccc4)cc3)c(N)c2c1C
[1]
  pEC50: 6.50
  EC50: 295 nM
[2]
  %max: 49%

## Cc1nnc2sc(C(=O)NCc3ccc(-c4cncc(F)c4)cc3)c(N)c2c1C
[1]
  pEC50: 6.84
[2]
  %max: 78%

## Cc1nnc2sc(C(=O)NCc3ccc(-c4cccnc4F)cc3)c(N)c2c1C
Macaca fascicularis [8]
  Activity: inactive
Macaca fascicularis [9]
  Kb: 2100 nM
[10]
  Kb: 370 nM
Canis lupus familiaris [11]
  %max: 49%
Macaca fascicularis [12]
  %max: 64%
[13]
  Kb: 2800 nM
Rattus norvegicus [14]
  Activity: inactive
[15]
  %max: 72%
Canis lupus familiaris [16]
  Activity: inactive
[2]
  %max: 74%

## Cc1cc(-c2ccc(CNC(=O)c3sc4nnc(C)c(C)c4c3N)cc2)cnc1F
[1]
  pEC50: 6.00
[2]
  %max: 68%

## Cc1ncc(-c2ccc(CNC(=O)c3sc4nnc(C)c(C)c4c3N)cc2)cn1
[1]
  pEC50: 6.64
  EC50: 214 nM
[2]
  %max: 65%

## Cc1nnc2sc(C(=O)NCc3ccc(Br)cc3)c(N)c2c1C
[1]
  pEC50: 6.73
  EC50: 182 nM
[2]
  %max: 82%

## Cc1nnc2sc(C(=O)NCc3cccc(-c4ccccc4)c3)c(N)c2c1C
[1]
  pEC50: 5.78
[2]
  %max: 41%

## Cc1nnc2sc(C(=O)NCc3ccc(-c4cccnc4)cc3)c(N)c2c1C
[1]
  pEC50: 6.99
[2]
  %max: 63%

## Cc1nnc2sc(C(=O)NCc3ccc(-c4ccc(F)nc4)cc3)c(N)c2c1C
Rattus norvegicus [3]
  beta t1/2: 0.48 h
[4]
  Kp: 0.13
Cytochrome P450 2C9
  pIC50: 4.59
Rattus norvegicus [5]
  Vdss: 0.6 L/kg
[6]
  fraction unbound: 0.023
Cytochrome P450 1A2
  pIC50: 6.10
[1]
  pEC50: 7.19
[7]
  fraction unbound: 0.004
Cytochrome P450 2D6
  pIC50: < 4.52
[2]
  %max: 79%
Cytochrome P450 3A4
  pIC50: 4.60

## COc1ncc(-c2ccc(CNC(=O)c3sc4nnc(C)c(C)c4c3N)cc2)cn1
[1]
  pEC50: 7.08
[2]
  %max: 91%

## Cc1nnc2sc(C(=O)NCc3ccc(-c4cccnc4[18F])cc3)c(N)c2c1C
[17]
  Kp: 0.75
[18]
  Kp uu at 2 h: 1
[19]
  Kp uu at 2 h: 1.1

## Cc1nnc2sc(C(=O)NCc3cccc(Br)c3)c(N)c2c1C
[1]
  pEC50: 6.73
  EC50: 170 nM
[2]
  %max: 84%

## Cc1nnc2sc(C(=O)NCc3ccccc3Br)c(N)c2c1C
[1]
  pEC50: < 5.00
[2]
  %max: 31%

## Cc1nnc2sc(C(=O)NCc3ccc(-c4ccncc4)cc3)c(N)c2c1C
MDR1 (P-gp)
  efflux ratio: 1.1
Rattus norvegicus [3]
  beta t1/2: 1.5 h
[4]
  Kp: 0.94
Cytochrome P450 2C9
  pIC50: 5.64
[6]
  fraction unbound: 0.013
Cytochrome P450 1A2
  pIC50: 5.01
[1]
  pEC50: 7.44
[7]
  fraction unbound: 0.037
[20]
  fraction unbound: 0.042
Cytochrome P450 2D6
  pIC50: 5.89
[2]
  %max: 83%
Cytochrome P450 3A4
  pIC50: 6.47

## Cc1nnc2sc(C(=O)NCc3ccc(-c4ccnnc4)cc3)c(N)c2c1C
[1]
  pEC50: 7.25
[2]
  %max: 96%

## Cc1nnc2sc(C(=O)NCc3ccc(-c4ccccn4)cc3)c(N)c2c1C
[1]
  pEC50: 6.63
  EC50: 214 nM
[2]
  %max: 75%

## Cc1nnc2sc(C(=O)NCc3ccc(-c4cccnc4F)cc3)c(N)c2c1C.Cl
[21]
  bioavailability: 47%
[22]
  bioavailability: 54%
Cynomolgus monkey [23]
  beta t1/2: 1.3 h
Cynomolgus monkey [24]
  Vdss: 0.87 L/kg
[25]
  Vd: 0.7 L/kg
[26]
  half-life: 1 h
[27]
  bioavailability: 4.7%
